This note sets out measurements from ChEMBL document CHEMBL4765373, “Design, synthesis and biological evaluation of rasagiline-clorgyline hybrids as novel dual inhibitors of monoamine oxidase-B and amyloid-β aggregation against Alzheimer's disease” (Eur J Med Chem, 2020).

Structures are written as SMILES. Active and inactive are the calls of the source. The calls are words filed in the database; no cut-off is given here.

In one series the target is T1, MAO-A (Homo sapiens, UniProt P21397).
T1 sequence (P21397 whole entry): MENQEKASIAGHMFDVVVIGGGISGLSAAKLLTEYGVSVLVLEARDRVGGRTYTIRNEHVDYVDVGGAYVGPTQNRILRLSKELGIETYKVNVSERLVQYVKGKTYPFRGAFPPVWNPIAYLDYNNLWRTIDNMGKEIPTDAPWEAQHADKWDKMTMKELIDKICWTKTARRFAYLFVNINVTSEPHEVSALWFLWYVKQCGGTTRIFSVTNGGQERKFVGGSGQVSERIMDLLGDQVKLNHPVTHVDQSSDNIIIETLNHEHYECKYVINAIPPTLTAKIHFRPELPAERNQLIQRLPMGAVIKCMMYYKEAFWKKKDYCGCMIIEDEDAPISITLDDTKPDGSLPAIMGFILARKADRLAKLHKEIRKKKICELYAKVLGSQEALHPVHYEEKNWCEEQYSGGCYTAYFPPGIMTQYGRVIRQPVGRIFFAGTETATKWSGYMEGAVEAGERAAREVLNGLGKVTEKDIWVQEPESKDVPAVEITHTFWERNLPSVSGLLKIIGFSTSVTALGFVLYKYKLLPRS
Nature of the series: Inhibition of recombinant human MAOA expressed in baculovirus infected BTI insect cells at 100 uM using p-tyramine as substrate measured after 15 mins by Amplex red reagent based fluorescence assay relative to control. The following applies: probe p-tyramine. Summed up:
(§1)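 Recombinant human MAO-A or MAO-B with p-tyramine substrate; H2O2 production detected by Amplex Red. Compounds diluted in DMSO/PBS (final DMSO <0.1%) and incubated with enzyme and substrate 15 min at 37 °C in the dark. Fluorescence read at ex/em 545/590 nm; mean ± SD of three independent experiments.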

Series [1] addresses T2, Amine oxidase [flavin-containing] B (Homo sapiens, UniProt P27338).
T2 sequence (P27338 whole entry): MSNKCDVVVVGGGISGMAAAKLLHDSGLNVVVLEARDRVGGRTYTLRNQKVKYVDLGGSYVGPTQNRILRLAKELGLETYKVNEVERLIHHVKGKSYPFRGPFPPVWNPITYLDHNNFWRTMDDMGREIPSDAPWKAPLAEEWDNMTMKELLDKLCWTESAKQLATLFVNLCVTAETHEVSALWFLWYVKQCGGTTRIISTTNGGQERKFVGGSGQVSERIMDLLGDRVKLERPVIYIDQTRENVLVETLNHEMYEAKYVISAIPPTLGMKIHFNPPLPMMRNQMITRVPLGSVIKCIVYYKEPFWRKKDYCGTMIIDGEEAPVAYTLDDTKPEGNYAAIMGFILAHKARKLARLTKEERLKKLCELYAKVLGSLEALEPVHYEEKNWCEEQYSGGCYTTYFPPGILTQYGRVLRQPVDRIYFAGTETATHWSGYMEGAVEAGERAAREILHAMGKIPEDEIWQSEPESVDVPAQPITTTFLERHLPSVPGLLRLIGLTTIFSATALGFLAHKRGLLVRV
The series is described as follows: biochemical. Type of series: cell-based, BTI.

Series [2] is filed under the species Homo sapiens. The series is described as follows: Selectivity index, ratio of IC50 for recombinant human MAOA expressed in baculovirus infected BTI insect cells to IC50 for recombinant human MAOB expressed in baculovirus infected BTI insect cells. Summed up: as §1
Series [3] addresses T2, Amine oxidase [flavin-containing] B. Nature of the series: Competitive inhibition of recombinant human MAOB expressed in baculovirus infected BTI insect cells at 2.5 to 10 nM using varying levels of p-tyramine as substrate by Lineweaver-Burk plot analysis. Particulars: dose 2.5-10 nM. Summed up: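 Recombinant hMAO-B initial rates measured with and without inhibitor at 2.5, 5 and 10 nM. p-Tyramine substrate at 0.05, 0.1, 0.5, 1.0, 1.5 and 3.0 mM. H2O2 production read by Amplex Red fluorescence. Mechanism taken from overlaid Lineweaver–Burk reciprocal plots.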

Series [4] is filed under the species Homo sapiens. Nature of the series: Inhibition of self-induced amyloid beta (1 to 42) (unknown origin) peptide aggregation at 25 uM measured after 48 hrs by thioflavin-T fluorescence assay relative to control.
For series [5], the species on record is Homo sapiens. Nature of the series: Inhibition of self-induced amyloid beta (1 to 42) (unknown origin) peptide aggregation assessed as reduction in number of amyloid beta aggregates by TEM analysis.
The test system of series [6] is SH-SY5Y. Nature of the series: Cytotoxicity against human SH-SY5Y cells assessed as reduction in cell viability at 25 uM after 24 hrs by MTT assay. Type of series: cell-based. Summed up: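 SH-SY5Y cells grown in DMEM with FBS, penicillin/streptomycin, 5% CO2, 37 °C. Seeded at 10,000 cells/well and exposed to compound (6.25–100 µM) for 24 h at 37 °C. MTT added for 4 h, formazan dissolved in DMSO, absorbance read at 570 nm (reference 630 nm). Mean ± SD of three independent experiments.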

For series [7], the system named is SH-SY5Y. The series is described as follows: Neuroprotective activity against 6-OHDA-induced cell death in human SH-SY5Y cells assessed as increase in cell survival at 1.563 to 25 uM incubated for 24 hrs by MTT assay. Type of series: functional, cell-based. The following applies: dose 1.563-25 µM. Summed up:
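SH-SY5Y cells co-incubated with 200 µM 6-OHDA and compound at 1.563, 3.125, 6.25, 12.5 or 25 µM for 24 h. Viability read by MTT assay against a 6-OHDA-only group. Means ± SEM of three independent experiments.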

The nature of series [8]: Half life in Sprague-Dawley rat at 3 mg/kg, iv by LC-MS/MS analysis. The following applies: in vivo. In kind it is ADME, organism-based. Summed up: (§2)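 Male SD rats (n=3, 220 ± 20 g) dosed 3 mg/kg i.v. or 10 mg/kg by oral gavage. Plasma proteins precipitated with two volumes of 0.5% formic acid/acetonitrile; supernatant quantified by LC-MS/MS.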
Series [9] is described as follows: Cmax in Sprague-Dawley rat at 3 mg/kg, iv by LC-MS/MS analysis. In kind it is ADME, organism-based. More on the design: route intravenous, dose 3 mg/kg. Particulars: in vivo. Summed up: as §2
Series [10] in a line: AUC (0 to infinity) in Sprague-Dawley rat at 3 mg/kg, iv by LC-MS/MS analysis. The following applies: in vivo. Set-up: time infinity, route intravenous, dose 3 mg/kg. Type of series: ADME, organism-based. Summed up:
as §2

Series [11] is described as follows: Clearance in Sprague-Dawley rat at 3 mg/kg, iv by LC-MS/MS analysis. Type of series: ADME, organism-based. Particulars: in vivo. Summed up:
as §2

The nature of series [12]: Half life in Sprague-Dawley rat at 10 mg/kg, po administered via gavage by LC-MS/MS analysis. Type of series: ADME, organism-based. The following applies: in vivo. Summed up:
as §2

Series [13] can be described thus: Tmax in Sprague-Dawley rat at 10 mg/kg, po administered via gavage by LC-MS/MS analysis. In kind it is ADME, organism-based. Particulars: in vivo. Summed up: as §2
Series [14] can be described thus: Cmax in Sprague-Dawley rat at 10 mg/kg, po administered via gavage by LC-MS/MS analysis. Type of series: ADME, organism-based. More on the design: route oral, dose 10 mg/kg. The following applies: in vivo. Summed up: as §2
Series [15] in a line: AUC (0 to infinity) in Sprague-Dawley rat at 10 mg/kg, po administered via gavage by LC-MS/MS analysis. Particulars: in vivo. Set-up: route oral, time infinity, dose 10 mg/kg. Type of series: ADME, organism-based. Summed up:
as §2

Series [16] in a line: Oral bioavailability in Sprague-Dawley rat at 10 mg/kg administered via gavage by LC-MS/MS analysis. Particulars: in vivo. Type of series: ADME, organism-based. Summed up: as §2
Another series in a line: in vitro. The following applies: PAMPA, pH 7.4.

Consider `C#CCN(C)CCCCCOc1ccc2c(c1)OCCC2=O`, for which the inhibition at 0.25 h, 100 µM at MAO-A came out at 6.04%. In series [1], this compound returned an IC50 of 4 nM. Also, in the series listed under Homo sapiens [2], the Ratio IC50 was > 2.5 10^4No_unit. Besides, the “inhibition (INH)” value in series [3] is given as “Active”. In addition, in the series filed under Homo sapiens [4], the inhibition is 40.8%. Further, the inhibition entry in the series filed under Homo sapiens [5] is “Active”. For the same compound, in the series with SH-SY5Y [6], the Activity result is reported as “Non-Toxic”. For the same compound, the outcome in the series with SH-SY5Y [7] was Active. The half-life is 1.02 h in [8] and 1.33 h in series [12]. Further, the peak concentration (Cmax) in series [9] stood at 639 ng/mL; in series [14] it was 142 ng/mL. In addition, the AUC in series [10] was determined as 247.74 ng·h/mL. In [11], this compound had a CL of 55.5 mL/min/kg. Besides, the Tmax in series [13] is 0.3 h. In addition, the AUC(0-inf) in series [15] amounted to 268 ng·h/mL. This compound also yielded a bioavailability in [16] of 36.1%. Besides, the Papp at 16 h in “in vitro” was found to be 10.2 ×10⁻⁶ cm/s.
